Test results reported in ChEMBL document CHEMBL1155457, “Discovery of the dual orexin receptor antagonist [(7R)-4-(5-chloro-1,3-benzoxazol-2-yl)-7-methyl-1,4-diazepan-1-yl][5-methyl-2-(2H-1,2,3-triazol-2-yl)phenyl]methanone (MK-4305) for the treatment of insomnia” (J Med Chem, 2010).
pIC50, pKi: −log10 of the molar value. Activity calls are given as the source filed them. No cut-off for these calls is given here.

Experiments:
Liver microsomes = test: Idiosyncratic toxicity in human liver microsomes assessed GSH-derived reactive electrophilic adduct formation at 10 uM after 60 mins by UPLC/HRMS analysis relative to labetalol; design: species or system Microsome; details: 1 h
Outline: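 Pooled human liver microsomes (1 mg/mL protein) were incubated 60 min at 37 °C in 100 mM potassium phosphate pH 7.4. The mix held 10 μM compound, 1 mM MgCl2, 1 mM EDTA, 5 mM GSH and 1 mM NADPH. After quenching, GSH adducts were detected by UPLC/HRMS. Summed adduct peak areas were divided by the labetalol internal-standard area.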

[1] = biological target: T1, Orexin/Hypocretin receptor type 1 (Homo sapiens, UniProt O43613); test: Displacement of [3H](S)-N-(biphenyl-2-yl)-1-(2-(1-methyl-1H-benzo[d]imidazol-2-ylthio)acetyl)pyrrolidine-2-carboxamide from human OX1R expressed in CHO cells after 3 hrs by scintillation counting; format: cell-based
T1 sequence (O43613 whole entry): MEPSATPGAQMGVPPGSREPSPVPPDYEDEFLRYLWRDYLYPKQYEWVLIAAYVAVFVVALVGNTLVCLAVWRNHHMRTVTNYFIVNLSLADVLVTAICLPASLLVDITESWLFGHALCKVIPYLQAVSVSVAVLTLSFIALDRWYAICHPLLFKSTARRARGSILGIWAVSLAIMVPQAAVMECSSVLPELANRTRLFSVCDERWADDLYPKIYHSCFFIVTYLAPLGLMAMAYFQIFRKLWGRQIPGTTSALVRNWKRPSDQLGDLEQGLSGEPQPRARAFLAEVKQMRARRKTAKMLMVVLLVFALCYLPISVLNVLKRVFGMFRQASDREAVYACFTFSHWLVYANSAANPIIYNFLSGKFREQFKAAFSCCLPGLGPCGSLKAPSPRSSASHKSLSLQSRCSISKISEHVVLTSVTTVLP

[2] = biological target: T1, Orexin/Hypocretin receptor type 1; test: Displacement of [3H]N-cyclobutyl-5-methyl-N-(2-(1-methyl-1H-benzo[d]imidazol-2-ylthio)ethyl)-2-(2H-1,2,3-triazol-2-yl)benzamide from human OX1R expressed in CHO cells after 20 hrs by scintillation counting; format: cell-based
Orexin receptor type 2 [3] = biological target: T2, Orexin receptor type 2 (Homo sapiens, UniProt O43614); test: Displacement of [3H](S)-N-(2-(1H-pyrrol-1-yl)phenyl)-1-(2-(1-methyl-1H-benzo[d]imidazol-2-ylthio)acetyl)pyrrolidine-2-carboxamide from human OX2R expressed in CHO cells after 3 hrs by scintillation counting; format: cell-based
T2 sequence (O43614 whole entry): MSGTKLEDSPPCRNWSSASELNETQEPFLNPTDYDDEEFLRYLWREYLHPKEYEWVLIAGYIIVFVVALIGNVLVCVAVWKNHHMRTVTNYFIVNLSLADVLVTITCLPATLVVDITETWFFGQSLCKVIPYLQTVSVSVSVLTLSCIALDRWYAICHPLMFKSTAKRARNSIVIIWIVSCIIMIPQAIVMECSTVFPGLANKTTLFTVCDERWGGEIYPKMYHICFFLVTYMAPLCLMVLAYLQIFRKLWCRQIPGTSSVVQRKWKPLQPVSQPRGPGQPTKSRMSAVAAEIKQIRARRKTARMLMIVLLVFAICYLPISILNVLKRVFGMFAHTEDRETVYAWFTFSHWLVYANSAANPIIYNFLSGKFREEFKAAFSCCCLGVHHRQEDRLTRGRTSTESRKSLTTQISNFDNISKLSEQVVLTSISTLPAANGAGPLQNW

[4] = biological target: T1, Orexin/Hypocretin receptor type 1; test: Antagonist activity at human OX1R expressed in CHO cells assessed as inhibition of orexin-A-induced intracellular calcium mobilization after 5 mins by FLIPR assay; format: functional, cell-based
Orexin receptor type 2 [5] = biological target: T2, Orexin receptor type 2; test: Antagonist activity at human OX2R expressed in CHO cells assessed as inhibition of orexin-A-induced intracellular calcium mobilization after 5 mins by FLIPR assay; format: functional, cell-based
[6] = Clearance in dog at 0.5 mg/kg, iv; format: ADME, organism-based, Canis lupus familiaris; design: dose 0.5 mg/kg, route intravenous; details: in vivo
Outline: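 Dogs received an IV dose with DMSO as vehicle (n = 3). Clearance was derived from plasma pharmacokinetics.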

[7] = Lipophilicity, log P of the compound; format: physicochemical; details: octanol/water
Rattus norvegicus [8] = test: Antiinsomnic activity in Sprague-Dawley rat assessed as decrease in active wake duration at 30 mg/kg/day, po measured with 3 to 4 hrs post last dose; format: functional, organism-based
Outline: (§1)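 Telemetry-implanted rats with ECoG and EMG electrodes placed under isoflurane, recovered at least two weeks, 12 h light:dark cycle. 30 mg/kg free base suspended in 20% aqueous TPGS given by oral gavage 5 h into the active phase. Crossover design with four rats, one week on drug and one on vehicle. Automated staging in 30 min bins, averaged over seven nights, mixed ANOVA.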

Rattus norvegicus [9] = test: Antiinsomnic activity in Sprague-Dawley rat assessed as increase in rapid-eye movement at 30 mg/kg/day, po measured with 3 to 4 hrs post last dose; format: functional, organism-based; outline: as §1
Rattus norvegicus [10] = test: Antiinsomnic activity in Sprague-Dawley rat assessed as increase in delta sleep duration at 30 mg/kg/day, po measured with 3 to 4 hrs post last dose; format: functional, organism-based; outline: as §1
Rattus norvegicus [11] = test: Antiinsomnic activity in Sprague-Dawley rat assessed as decrease in light sleep duration at 30 mg/kg/day, po measured with 3 to 4 hrs post last dose; format: functional, organism-based; outline: as §1
[12] = Cmax in Sprague-Dawley rat CSF at 30 mg/kg/day, po; format: ADME, organism-based, Cerebrospinal fluid; design: dose 30 mg/kg/day, route oral
[13] = Drug level in Sprague-Dawley rat CSF at 30 mg/kg/day, po; format: ADME, organism-based, Cerebrospinal fluid; design: route oral; details: in vivo, read-out: Drug uptake
Rattus norvegicus [14] = test: In vivo occupancy of human OX2R ubiquitously overexpressed in iv dosed transgenic rat after 30 mins; format: functional
Outline: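 Transgenic human OX2R rats were infused IV over 30 min at 0.1-2.0 mg/kg in 25% hydroxypropyl-β-cyclodextrin, then sacrificed. Brain homogenate at 10 mg tissue/mL was incubated with 200 pM radioligand at room temperature and filtered at 2-15 min. Nonspecific binding was set with 1 μM unlabeled DORA. Occupancy = (1 - slope_drug/slope_vehicle) × 100; Occ90 came from nonlinear fit.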

[15] = Drug level in human OX2R overexpressing transgenic rat plasma at 1.34 mg/kg, iv after 30 mins; format: ADME, organism-based; design: dose 1.34 mg/kg, route intravenous; details: read-out: Drug uptake
Outline: (§2)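 Transgenic rats expressing human OX2R received a 30 min IV infusion, 0.1-2.0 mg/kg, in 25% hydroxypropyl-β-cyclodextrin. They were then sacrificed, and brain, plasma and CSF were frozen. Drug levels were measured by LCMS.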

[16] = Drug level in human OX2R overexpressing transgenic rat brain at 1.34 mg/kg, iv after 30 mins; format: ADME, organism-based; design: dose 1.34 mg/kg, route intravenous; details: read-out: Drug uptake; outline: as §2
[17] = Drug level in human OX2R overexpressing transgenic rat CSF at 1.34 mg/kg, iv after 30 mins; format: ADME, organism-based, Cerebrospinal fluid; design: dose 1.34 mg/kg, route intravenous; details: read-out: Drug uptake; outline: as §2
Rattus norvegicus [18] = test: In vivo occupancy of human OX2R ubiquitously overexpressed in transgenic rat at 30 mg/kg/day, iv after 30 mins; format: functional
[19] = Thermal stability of the compound; format: physicochemical
[20] = Chemical stability in pH-dependent solution; format: physicochemical
[21] = Aqueous solubility of the compound; format: physicochemical; details: buffer
[22] = Genotoxicity in Salmonella Typhimurium by Ames test; format: toxicity; details: salmonella enterica subsp. enterica serovar typhimurium
Canis familiaris = species: Canis familiaris; test: Cardiotoxicity in dog; format: toxicity, organism-based, Canis lupus familiaris; details: in vivo
[23] = Plasma protein binding in rat; format: ADME, cell-free; details: read-out: PPB
[24] = Plasma protein binding in human; format: ADME, cell-free; details: read-out: PPB
Rattus norvegicus [25] = test: Clearance in rat at 2 mg/kg, iv; format: ADME, organism-based; design: dose 2 mg/kg, route intravenous; details: in vivo
Outline: (§3)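 IV PK in DMSO vehicle: rat at 2 mg/kg, dog at 0.5 mg/kg. Clearance, Vd_ss and terminal half-life were derived from plasma levels.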

[26] = Volume of distribution at steady state in rat at 2 mg/kg, iv; format: ADME, organism-based; design: dose 2 mg/kg, route intravenous; details: in vivo, read-out: Vdss; outline: as §3
[27] = Terminal half life in rat at 2 mg/kg, iv; format: ADME, organism-based; design: dose 2 mg/kg, route intravenous; details: in vivo, read-out: beta t1/2 (converted); outline: as §3
[28] = Volume of distribution at steady state in dog at 0.5 mg/kg, iv; format: ADME, organism-based, Canis lupus familiaris; design: dose 0.5 mg/kg, route intravenous; details: in vivo, read-out: Vdss; outline: as §3
[29] = Terminal half life in dog at 0.5 mg/kg, iv; format: ADME, organism-based, Canis lupus familiaris; design: dose 0.5 mg/kg, route intravenous; details: in vivo, read-out: beta t1/2 (converted); outline: as §3
[30] = AUC in dog at 3 mg/kg, po; format: ADME, organism-based, Canis lupus familiaris; design: dose 3 mg/kg, route oral; details: plasma
[31] = Cmax in dog at 3 mg/kg, po; format: ADME, organism-based, Canis lupus familiaris; design: dose 3 mg/kg, route oral; details: in vivo
[32] = Oral bioavailability in dog at 3 mg/kg; format: ADME, organism-based, Canis lupus familiaris; details: in vivo
[33] = Tmax in dog at 3 mg/kg, po; format: ADME, organism-based, Canis lupus familiaris; design: dose 3 mg/kg, route oral; details: in vivo
[34] = AUC in rat at 10 mg/kg, po; format: ADME, organism-based; design: dose 10 mg/kg, route oral; details: plasma
[35] = Cmax in rat at 10 mg/kg, po; format: ADME, organism-based; design: dose 10 mg/kg, route oral; details: in vivo
[36] = Tmax in rat at 10 mg/kg, po; format: ADME, organism-based; design: dose 10 mg/kg, route oral; details: in vivo
[37] = Oral bioavailability in rat at 10 mg/kg; format: ADME, organism-based; details: in vivo

**Q.** With `C[C@@H]1CCN(c2ncc3c(n2)CCCC3)CCN1C(=O)c1ccccc1-n1nccn1` as the compound, how does the Ratio (Liver microsomes) read?
**A.** The Ratio was 0.7.

**Q.** What about the pKi [1] of the same compound?
**A.** Its pKi is 9.11.

**Q.** What about the pKi [2] of the same compound?
**A.** Its pKi is 9.11.

**Q.** And the pKi (Orexin receptor type 2 [3])?
**A.** The pKi was 9.55.

**Q.** And the pIC50 [4]?
**A.** The pIC50 was 7.62.

**Q.** What about the pIC50 (Orexin receptor type 2 [5]) of the same compound?
**A.** Its pIC50 is 7.55.

**Q.** What about the clearance [6] of the same compound?
**A.** The clearance was 9.2 mL/min/kg.

**Q.** What does the source list for `Cc1ccc(-n2nccn2)c(C(=O)N2CCN(c3nc4cc(Cl)ccc4o3)CC[C@H]2C)c1` [SUVOREXANT]?
**A.** logP [7]: 3.6; Activity (Rattus norvegicus [8]): Active; Activity (Rattus norvegicus [9]): Active; Activity (Rattus norvegicus [10]): Active; Activity (Rattus norvegicus [11]): Active; Cmax [12]: 2100 nM; concentration [13]: 21 nM; Activity (Rattus norvegicus [14]): 1.34 mg/kg; concentration at 0.5 h [15]: 1070 nM; concentration at 0.5 h [16]: 1180 nM; concentration at 0.5 h [17]: 13 nM; Activity (Rattus norvegicus [18]): >90%; Stability [19]: Stable; Stability [20]: Stable; solubility [21]: Soluble; Activity [22]: Non-toxic; Activity (Canis familiaris): Non-toxic; fraction unbound [23]: 0.01; fraction unbound [24]: 0.01; clearance (Rattus norvegicus [25]): 44 mL/min/kg; Vd [26]: 2.6 L/kg; half-life [27]: 36 min; clearance [6]: 4 mL/min/kg; Vd [28]: 0.8 L/kg; half-life [29]: 198 min; AUC [30]: 16.9 µM·h; Cmax [31]: 3200 nM; bioavailability [32]: 56%; Tmax [33]: 30 min; AUC [34]: 1.7 µM·h; Cmax [35]: 480 nM; Tmax [36]: 30 min; bioavailability [37]: 19%
